Results: PubChem BioAssay
Results filed as inconclusive are left out.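 Rule for the calls, unless noted: active = inhibition over a set limit, the all-compound mean plus 3 SD, in both replicate runs; inconclusive = over that limit in just one replicate run; inactive = at or under that limit in both runs.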

Columns and labels:
[1] = OD615 S. cerevisiae growth inhibition, permissive medium, pilot counter-assay, permissive growth control for S. cerevisiae lifespan shortening project (AID 705;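 active = growth inhibition above 25% in both replicates, a cutoff set 3 SD above the mean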); conditions: OD615, 24 h, at 10 µM, stronger effect = higher value
Outline: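 System – S. cerevisiae with engineered DeaD lifespan system · Buffer or medium – SC raffinose/galactose permissive medium · Schedule – cells pre-grown 4 h, then 24 h compound exposure, 30 °C humidified · Technique – culture turbidity as optical density at 615 nm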

[2] = Restrictive medium S. cerevisiae growth inhibition, OD615, pilot screen of yeast lifespan reduction project, restrictive growth control (AID 706;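 active = growth inhibition above a set limit, 3 SD over mean compound inhibition, in both replicates, cut at about 43% in these data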;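 note: modified DeaD lifespan yeast strain shifted to restrictive glucose medium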); conditions: OD615, 48 h, at 10 µM, stronger effect = higher value
Outline: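 Material: engineered S. cerevisiae DeaD strain / Medium: glucose-based CSMM-D restrictive medium / Compound: single dose of 10 µM compound final, 0.25% DMSO / Timing: 4 h pre-incubation, 48 h exposure at 30 °C / Technique: OD615 absorbance reading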

[3] = viability gain of MRP-1-high H69AR cells under doxorubicin, pilot screen, MRP-1 activator project, CellTiter-Glo, duplicate (AID 807;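 active = viability increase at or above a cutoff of the median across tested compounds plus 3 SD, cut at about 8.5% in these data, passing the limit was not always enough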;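 note: compound pretreatment 18-22 h then 72 h combined with doxorubicin; 0% = doxorubicin alone and 100% = vehicle without doxorubicin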); conditions: H69AR viability with doxorubicin, CellTiter-Glo luminescence; at 10 µM; stronger effect = higher value
[4] = growth suppression of beta-catenin knockout HCT116, pilot screen, human colon tumor cells (AID 823;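 active = cell viability at or below a set limit in both duplicate runs, the limit being the all-compound median minus 4 SD, cut at about 23% in these data, passing the limit was not always enough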;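 note: 0% = wells killed by 20 µM Hyamine and 100% = untreated DMSO cell wells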); conditions: CellTiter-Glo, 60 h, at 10 µM, stronger effect = lower value
[5] = growth suppression of PTEN-deleted HCT116, pilot screen, cell-based, HCT116 clonal line, CellTiter-Glo (AID 824;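 active = viability at or below 27.92% in each of two runs, the all-compound median minus 4 SD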;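 note: 0% = 20 µM Hyamine control and 100% = vehicle cell control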); conditions: 60 h, at 10 µM, stronger effect = lower value
[6] = inhibitors of the yeast RAM network, pilot screen, dse1pr::URA3 reporter, 5-FOA selection (AID 869);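 note: 0% = DMSO wells with no growth and 100% = 10 µM 1-NA-PP1 with full growth; RAM network block rescues cells from 5-FOA so hits raise OD615 growth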; conditions: S. cerevisiae dse1pr::URA3 5-FOA growth, OD615, 2 d; at 10 µM; stronger effect = higher value; strain carries analog-sensitive mutant Cbk1 kinase
[7] = RAM signaling pathway blockade in yeast – S. cerevisiae, Pdr1DBD-CYC8 efflux-inhibited sensitized strain, primary screen (AID 1298;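 active = RAM network inhibition above 8.4% in each of two replicates, 3 SD over the compound average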;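 note: 0% = DMSO untreated cells without growth and 100% = 10 µM 1-NA-PP1 full growth; higher means more yeast growth rescued from 5-FOA killing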); conditions: S. cerevisiae cbk1-as DSE1-URA3 strain, 5-FOA growth OD615, 2 d; at 50 µM; stronger effect = higher value

CCCCCOC(=O)NCC(O)c1ccccc1 (configuration not stated)
inactive: growth inhibition [1] -12.5% | growth inhibition [2] -8.97% | viability increase [3] -1.52% | viability [4] 101% | viability [5] 95.5% | inhibition [6] 2.22% | RAM network inhibition [7] 5.59%

O=C(Nc1nccs1)c1cc(S(=O)(=O)N2CCCCC2)ccc1Cl
inactive: growth inhibition [1] -6.76% | growth inhibition [2] -16.1% | viability increase [3] 0.46% | viability [4] 99.7% | viability [5] 88.6% | inhibition [6] 1.89% | RAM network inhibition [7] 4.88%

CCOc1ccc(N=CC2=C(O)CC(C)(C)CC2=O)cc1
inactive: growth inhibition [1] -18.6% | growth inhibition [2] -0.24% | viability increase [3] -0.38% | viability [4] 92% | viability [5] 103% | inhibition [6] 1.86% | RAM network inhibition [7] 1.77%

O=C(CN1CCN(c2ncccn2)CC1)N1CCN(C(c2ccccc2)c2ccccc2)CC1
inactive: growth inhibition [1] -1.1% | growth inhibition [2] -2.38% | viability increase [3] -3.26% | viability [4] 84.8% | viability [5] 85% | inhibition [6] 1.64% | RAM network inhibition [7] 0.61%

OC(COc1ccccc1)Cn1cc(Br)cn1 (configuration not stated)
inactive: growth inhibition [1] -3.63% | growth inhibition [2] -8.39% | viability increase [3] -0.64% | viability [4] 106% | viability [5] 96.1% | inhibition [6] 1.23% | RAM network inhibition [7] 0.93%

COc1ccccc1OCc1nc(C#N)c(N2CC(C)CC(C)C2)o1 (configuration not stated)
inactive: growth inhibition [1] -10.7% | growth inhibition [2] -24.8% | viability increase [3] -2.5% | viability [4] 71.7% | viability [5] 72.9% | inhibition [6] 1.48% | RAM network inhibition [7] 9.85%

CCOC(=O)c1sc2nc(NC(=O)c3cccs3)sc2c1C
inactive: growth inhibition [1] 5.51% | growth inhibition [2] -2.37% | viability increase [3] -1.92% | viability [4] 92.5% | viability [5] 87.4% | inhibition [6] -0.28% | RAM network inhibition [7] -0.16%

CCCCSCc1[nH]c(=O)[nH]c1C(=O)CCCCC(=O)OCC
inactive: growth inhibition [1] -12.8% | growth inhibition [2] -1.29% | viability increase [3] -3.65% | viability [4] 99.4% | viability [5] 100% | inhibition [6] 0.975% | RAM network inhibition [7] 2.54%

O=C(O)CC(NC(=O)OCc1ccccc1)c1ccccc1 (configuration not stated)
inactive: growth inhibition [1] 2.56% | growth inhibition [2] -5.79% | viability increase [3] -1.78% | viability [4] 91.7% | viability [5] 96.5% | inhibition [6] 1.17% | RAM network inhibition [7] -0.33%

CC1CCN(c2nc(-c3ccccc3)c(C#N)c(=O)[nH]2)CC1
inactive: growth inhibition [1] -10.1% | growth inhibition [2] -13.7% | viability increase [3] -0.55% | viability [4] 101% | viability [5] 92.1% | inhibition [6] 1.46% | RAM network inhibition [7] 2.74%

CC(=O)c1cccc(NC(=O)Nc2cc3sccc3n2C)c1
inactive: growth inhibition [1] 10.3% | growth inhibition [2] 10.1% | viability increase [3] -3.17% | viability [4] 98.2% | viability [5] 95.9% | inhibition [6] 0.69% | RAM network inhibition [7] 5.08%

COc1c(Cl)cc(-c2noc(C)c2C(=O)NC(C)C)cc1Cl
inactive: growth inhibition [1] -17.1% | growth inhibition [2] -15.9% | viability increase [3] 0.34% | viability [4] 98.1% | viability [5] 96.4% | inhibition [6] 1.33% | RAM network inhibition [7] 2.37%

O=C(Nc1c(F)cc(F)cc1Br)c1cc(-c2ccc(O)cc2)on1
inactive: growth inhibition [1] -17.7% | growth inhibition [2] 5.22% | viability increase [3] -4.92% | viability [4] 92% | viability [5] 85.4% | inhibition [6] 0.53% | RAM network inhibition [7] -0.21%

Cc1cc(=O)[nH]c(SCC(=O)NCCOc2ccccc2)n1
inactive: growth inhibition [1] -2.17% | growth inhibition [2] -1.72% | viability increase [3] -0.09% | viability [4] 102% | viability [5] 98.8% | inhibition [6] 1.02% | RAM network inhibition [7] 1.13%

Nc1cccc(-n2nncc2-c2ccc(Cl)cc2)c1
inactive: growth inhibition [1] -6.67% | growth inhibition [2] -5.47% | viability increase [3] -1.43% | viability [4] 99.3% | viability [5] 91.8% | inhibition [6] 1.98% | RAM network inhibition [7] 3.64%

COCCOC(=O)c1[nH]c2c(c1C)C(=O)CC(c1cc(OC)ccc1OC)C2 (configuration not stated)
inactive: growth inhibition [1] -16.8% | growth inhibition [2] -12.3% | viability increase [3] -6.01% | viability [4] 38.6% | viability [5] 34.5% | inhibition [6] 2.09% | RAM network inhibition [7] 9.43%
